Legend:
Experiment in all cases: ACh EC20 potentiation across mAChRs – cell-based, calcium flux, selectivity assay for M5 allosteric modulator project, profiling panel (AID 2204)
Details in all cases: CHO-K1 mAChR panel, Fluo-4 calcium flux
[1] = target: Muscarinic acetylcholine receptor M5 (Homo sapiens) (UniProt P08912)
Procedure, shortened: (§1)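 System: transfected CHO-K1 cell lines; timing: compound pre-incubation 1.5 min, acetylcholine stimulation 50 s, at 25 °C; detection: intracellular calcium mobilization measurement; medium: HBSS buffer, pH 7.4, with 2.5 mM probenecid, 20 mM HEPES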

[2] = target: Muscarinic acetylcholine receptor M3 (Homo sapiens) (UniProt P20309)
Chain of Muscarinic acetylcholine receptor M3 (Homo sapiens) (P20309 whole entry, looked up): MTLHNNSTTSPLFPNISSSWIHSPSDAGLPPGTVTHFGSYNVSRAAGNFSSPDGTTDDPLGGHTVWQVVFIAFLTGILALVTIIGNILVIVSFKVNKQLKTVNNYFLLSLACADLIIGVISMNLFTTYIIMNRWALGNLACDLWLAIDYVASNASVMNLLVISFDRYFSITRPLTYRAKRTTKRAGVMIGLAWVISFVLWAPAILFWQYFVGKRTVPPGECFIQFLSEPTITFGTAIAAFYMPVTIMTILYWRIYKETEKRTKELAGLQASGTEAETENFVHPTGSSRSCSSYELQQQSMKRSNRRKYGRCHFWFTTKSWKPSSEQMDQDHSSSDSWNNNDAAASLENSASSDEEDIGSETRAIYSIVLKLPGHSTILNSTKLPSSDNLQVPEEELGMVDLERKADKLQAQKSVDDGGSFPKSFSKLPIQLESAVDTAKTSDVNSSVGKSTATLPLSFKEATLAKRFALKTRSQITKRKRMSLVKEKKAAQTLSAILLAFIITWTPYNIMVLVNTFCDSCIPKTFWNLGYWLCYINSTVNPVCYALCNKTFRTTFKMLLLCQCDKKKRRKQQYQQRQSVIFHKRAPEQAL
Procedure, shortened: as §1

[3] = target: Muscarinic acetylcholine receptor M1 (Rattus norvegicus) (UniProt P08482)
Chain of Muscarinic acetylcholine receptor M1 (Rattus norvegicus) (P08482 whole entry, looked up): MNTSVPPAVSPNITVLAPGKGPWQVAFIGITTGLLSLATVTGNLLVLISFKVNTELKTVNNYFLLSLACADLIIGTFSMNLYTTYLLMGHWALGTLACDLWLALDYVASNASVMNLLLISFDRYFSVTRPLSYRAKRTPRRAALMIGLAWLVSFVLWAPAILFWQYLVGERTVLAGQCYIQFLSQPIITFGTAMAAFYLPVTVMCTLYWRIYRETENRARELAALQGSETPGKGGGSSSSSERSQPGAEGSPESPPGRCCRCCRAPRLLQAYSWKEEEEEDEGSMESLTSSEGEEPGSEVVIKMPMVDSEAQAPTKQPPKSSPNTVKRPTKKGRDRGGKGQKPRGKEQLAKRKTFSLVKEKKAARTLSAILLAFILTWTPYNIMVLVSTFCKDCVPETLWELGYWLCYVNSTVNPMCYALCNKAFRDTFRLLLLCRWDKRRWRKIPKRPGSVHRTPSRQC
Procedure, shortened: as §1

Chain of Muscarinic acetylcholine receptor M5 (Homo sapiens) (P08912 whole entry, looked up): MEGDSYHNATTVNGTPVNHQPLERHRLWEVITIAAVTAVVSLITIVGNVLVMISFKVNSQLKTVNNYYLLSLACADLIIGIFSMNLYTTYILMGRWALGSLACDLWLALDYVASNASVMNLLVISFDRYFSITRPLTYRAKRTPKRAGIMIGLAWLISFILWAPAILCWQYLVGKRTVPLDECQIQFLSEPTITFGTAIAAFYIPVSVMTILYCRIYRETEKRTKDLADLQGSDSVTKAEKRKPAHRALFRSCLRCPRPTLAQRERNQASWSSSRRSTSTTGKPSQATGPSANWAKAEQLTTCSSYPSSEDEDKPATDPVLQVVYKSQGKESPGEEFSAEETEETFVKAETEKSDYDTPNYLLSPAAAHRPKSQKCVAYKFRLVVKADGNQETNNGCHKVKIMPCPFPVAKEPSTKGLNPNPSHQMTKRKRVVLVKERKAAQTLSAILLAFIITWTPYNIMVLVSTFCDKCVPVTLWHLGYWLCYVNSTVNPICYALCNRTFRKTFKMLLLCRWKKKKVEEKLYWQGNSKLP

Row | EC50 [1] [µM] | EC50 [2] [µM] | EC50 [3] [µM] | SMILES
1 | 2.65 | 3.07 | – | O=C1C(=O)N(Cc2ccc(-c3ccccc3)cc2)c2cc(OC(F)(F)F)ccc21
2 | 5.68 | 10.3 | – | COc1ccc(CN2C(=O)C(=O)c3ccc(OC(F)(F)F)cc32)cc1
3 | 1.92 | – | – | O=C1C(=O)N(Cc2ccc(Oc3ccccc3)cc2)c2ccc(OC(F)(F)F)cc21
4 | 3.26 | – | – | Cn1cc(-c2ccc(CN3C(=O)C(=O)c4cc(OC(F)(F)F)ccc43)cc2)cn1
5 | 1.16 | 109 | – | COc1ccc(CN2C(=O)C(=O)c3cc(OC(F)(F)F)ccc32)cc1

The next lines start with the compound.

Row | SMILES | EC50 [1] [µM] | EC50 [2] [µM] | EC50 [3] [µM]
6 | COc1ccccc1-c1ccc(CN2C(=O)C(=O)c3cc(OC(F)(F)F)ccc32)cc1 | 3.86 | – | –
7 | O=C1C(=O)N(Cc2ccc(-c3ccccc3)cc2)c2ccc(OC(F)(F)F)cc21 | 2.66 | – | –
8 | O=C1C(=O)N(Cc2ccc(-c3ccsc3)cc2)c2ccc(OC(F)(F)F)cc21 | 2.77 | – | –
9 | O=C1C(=O)N(Cc2ccc(Br)cc2)c2ccccc21 | 4.08 | 6.38 | 6.04
10 | O=C1C(=O)N(Cc2ccc(-c3ccc(F)nc3)cc2)c2ccc(OC(F)(F)F)cc21 | 3.59 | – | –
11 | O=C1C(=O)N(Cc2ccc(-c3ccc(Cl)nc3)cc2)c2ccc(OC(F)(F)F)cc21 | 4.83 | – | –

From PubChem BioAssay AID2204 (Vanderbilt High Throughput Screening Facility, 2009)
